Test results: ChEMBL document CHEMBL1142668, “Synthesis and biological evaluation of neutral and zwitterionic 3-carboranyl thymidine analogues for boron neutron capture therapy” (J Med Chem, 2005)

system: L929; assay: Mean phosphorylation rate of 10 uM compound by recombinant human thymidine kinase 1 (cytosolic) expressing wild type L929 tumor cells; format: functional, Mus musculus; conditions: not given
How it was run: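 Purified recombinant human TK1 (50 ng) with 10 µM substrate, final DMSO 1%, 100 µM ATP spiked with 0.03 µM [γ-32P]-ATP, in 50 mM Tris-HCl pH 7.6, 5 mM MgCl2, 125 mM KCl, 10 mM DTT, 0.5 mg/mL BSA. Run at 37 °C for 20 min, then 95 °C for 2 min. Products separated by PEI-cellulose TLC and read by phosphorimager. Rate expressed relative to thymidine, using one enzyme batch.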

**Q.** Which Phosphorylation rate does the source give for `C#CCn1c(=O)c(C)cn([C@H]2CC(O)[C@@H](CO)O2)c1=O` (single isomer, unassigned) here?
**A.** 102%

**Q.** For `Cc1cn([C@H]2C[C@H](O)[C@@H](CO)O2)c(=O)[nH]c1=O` [DOXRIBTIMINE], which Phosphorylation rate is on record?
**A.** 100%

**Q.** For `Cc1cn([C@H]2C[C@H](N=[N+]=[N-])[C@@H](CO)O2)c(=O)[nH]c1=O` [ZIDOVUDINE], which Phosphorylation rate is on record?
**A.** 52%

same assay, conditions: Mus musculus

**Q.** Which Phosphorylation rate does the source give for “3-[2-(7-Amino-closo-m-carboran-1-yl)-ethan-1-yl]thymidine” here?
**A.** 71.9%

**Q.** With “3-[2-(7-Amino-closo-m-carboran-1-yl)ethoxyethyl]thymidine” as the molecule, how does the Phosphorylation rate read?
**A.** 48.4%

**Q.** With “3-[2-(7-Ammonium-nido-m-carboran-1-yl)ethan-1-yl]-thymidine” as the molecule, how does the Phosphorylation rate read?
**A.** 89.4%

**Q.** For “3-[2-(7-Ammonium-nido-m-carboran-1-yl)ethoxyethyl]-thymidine”, which Phosphorylation rate is on record?
**A.** 75.1%

**Q.** For “3-[3-(7-Amino-closo-m-carboran-1-yl)propan-1-yl]thymidine”, which Phosphorylation rate is on record?
**A.** 58.2%

**Q.** Which Phosphorylation rate does the source give for “3-[3-(7-Ammonium-nido-m-carboran-1-yl)propan-1-yl]-thymidine” here?
**A.** 64.6%

**Q.** Which Phosphorylation rate does the source give for “3-[4-(7-Amino-closo-m-carboran-1-yl)butan-1-yl]thymidine” here?
**A.** 58%

**Q.** For “3-[4-(7-Ammonium-nido-m-carboran-1-yl)butan-1-yl]-thymidine”, which Phosphorylation rate is on record?
**A.** 63.8%

**Q.** Which Phosphorylation rate does the source give for “3-[5-(7-Amino-closo-m-carboran-1-yl)hexan-1-yl]thymidine” here?
**A.** 14.2%

**Q.** With “3-[5-(7-Amino-closo-m-carboran-1-yl)pentan-1-yl]thymidine” as the molecule, how does the Phosphorylation rate read?
**A.** 45.1%

**Q.** With “3-[5-(7-Ammonium-nido-m-carboran-1-yl)pentan-1-yl]thymidine” as the molecule, how does the Phosphorylation rate read?
**A.** 50.7%

**Q.** Which Phosphorylation rate does the source give for “3-[6-(7-Ammonium-nido-m-carboran-1-yl)hexan-1-yl]-thymidine” here?
**A.** 45.4%

**Q.** Which Phosphorylation rate does the source give for “3-[(closo-o-Caboran-1-yl)methyl]thymidine” here?
**A.** 9.6%

**Q.** Which Phosphorylation rate does the source give for N5-20H here?
**A.** 41%

system: not listed separately; assay: Mean retention time in reversed phase HPLC (RP-18); format: ADME; conditions: not given

**Q.** With `C#CCn1c(=O)c(C)cn([C@H]2CC(O)[C@@H](CO)O2)c1=O` (single isomer, unassigned) as the molecule, how does the Retention time read?
**A.** 11.79 min

**Q.** Which Retention time does the source give for `Cc1cn([C@H]2C[C@H](O)[C@@H](CO)O2)c(=O)[nH]c1=O` [DOXRIBTIMINE] here?
**A.** 8.72 min

**Q.** Which Retention time does the source give for `Cc1cn([C@H]2C[C@H](N=[N+]=[N-])[C@@H](CO)O2)c(=O)[nH]c1=O` [ZIDOVUDINE] here?
**A.** 12.22 min
